High-throughput results deposited in PubChem by Johns Hopkins Ion Channel Center.
TRPC6 inh: mouse TRPC6 channel inhibitors, primary screen, cell-based, HEK293, membrane potential dye. Short transient receptor potential channel 6 (Mus musculus), Q61143. ACh-evoked depolarization; stronger effect = lower value. B-score at 10 µM. 310,000 compounds, 1.1% hits. AID 2553, 2010;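 active = B-score under library mean minus 3 SD, initial fluorescence not abnormally high, positive integrated signal ratio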;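 also: B-score derived from integrated fluorescence ratio over the kinetic read; more negative B-score means stronger inhibition of depolarization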
TRPC4 PAM: positive allosteric modulators of TRPC4, primary screen, cell-based, mouse TRPC4beta, HEK293 mu-opioid, Fluo-4 calcium. B-score at 10 µM. 310,000 compounds, 0.42% hits. Short transient receptor potential channel 4 (Mus musculus), Q9QUQ5. DAMGO EC20, Fluo-4 Ca2+ flux; stronger effect = higher value;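 active = B-score of calcium response area above 5 SD of library B-scores, with initial fluorescence ratio within 5 SD of library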
Target sequence (Q9QUQ5 whole entry, looked up): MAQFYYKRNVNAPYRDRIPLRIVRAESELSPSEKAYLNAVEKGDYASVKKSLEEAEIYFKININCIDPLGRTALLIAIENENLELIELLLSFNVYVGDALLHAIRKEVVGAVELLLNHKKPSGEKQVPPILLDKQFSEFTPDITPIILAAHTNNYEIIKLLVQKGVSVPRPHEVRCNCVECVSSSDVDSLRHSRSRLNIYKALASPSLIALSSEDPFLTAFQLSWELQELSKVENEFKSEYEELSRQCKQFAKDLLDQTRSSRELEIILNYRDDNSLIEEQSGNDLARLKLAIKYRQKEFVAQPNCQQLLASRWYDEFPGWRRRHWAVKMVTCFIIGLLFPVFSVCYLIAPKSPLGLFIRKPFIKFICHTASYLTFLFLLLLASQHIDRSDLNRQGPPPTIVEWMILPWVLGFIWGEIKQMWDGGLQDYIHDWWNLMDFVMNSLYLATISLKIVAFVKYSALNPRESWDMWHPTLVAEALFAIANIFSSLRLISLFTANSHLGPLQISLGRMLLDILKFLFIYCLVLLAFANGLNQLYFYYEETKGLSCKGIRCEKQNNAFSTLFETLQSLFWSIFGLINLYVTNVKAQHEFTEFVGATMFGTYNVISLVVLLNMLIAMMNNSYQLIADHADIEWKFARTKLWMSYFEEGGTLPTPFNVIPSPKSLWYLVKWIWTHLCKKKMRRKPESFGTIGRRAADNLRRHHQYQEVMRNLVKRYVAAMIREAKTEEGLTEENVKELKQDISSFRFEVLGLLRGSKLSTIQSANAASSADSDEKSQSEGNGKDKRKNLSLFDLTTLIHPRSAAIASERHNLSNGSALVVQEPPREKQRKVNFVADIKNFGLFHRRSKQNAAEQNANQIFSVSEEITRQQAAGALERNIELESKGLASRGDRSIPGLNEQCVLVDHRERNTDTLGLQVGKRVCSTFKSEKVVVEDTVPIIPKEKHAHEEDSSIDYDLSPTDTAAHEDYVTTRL
TRPC6 act: mouse TRPC6 channel activators, primary screen, cell-based, HEK293, membrane potential dye; AID 2550, 2010; B-score at 10 µM; 310,000 compounds, 0.13% hits; HEK293-TRPC6 membrane potential dye fluorescence; stronger effect = higher value; Short transient receptor potential channel 6 (Mus musculus), Q61143;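 active = B-score of the integrated fluorescence ratio above library mean plus 3 SD, and starting fluorescence ratio within library mean plus 5 SD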;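 also: higher score means more depolarization so channel activation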
TRPC4 agonist: activators of mouse TRPC4 channel, primary screen, Fluo4 calcium, HEK293 TRPC4beta/mu-opioid cells. Fluo4 calcium fluorescence; stronger effect = higher value. B-score at 10 µM. 310,000 compounds, 0.49% hits. AID 2237, 2010;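 active = B-score above 5 SD of library B-scores, and initial fluorescence ratio not above library mean plus 5 SD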;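 also: positive B-score marks a calcium rise read as TRPC4 activation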
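Material: TRPC4beta and mu-opioid receptor HEK293 stable cells | Incubation: 45 min room-temperature Fluo4 loading, 110 s read | Detection: Kinetic Fluo4 calcium fluorescence | Measure: Integrated baseline-normalised fluorescence ratio, converted to per-well B score | Benchmarks: Low control buffer alone, high control maximal DAMGO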
TRPC4 block: inhibitors of mouse TRPC4 channel, primary screen, Fluo4 calcium, HEK293 TRPC4beta/mu-opioid cells; Short transient receptor potential channel 4 (Mus musculus), Q9QUQ5; DAMGO-evoked Fluo4 calcium flux; stronger effect = lower value; B-score at 10 µM; 300,000 compounds, 0.39% hits;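 active = B-score over 3 SD under the library average, no early fluorescence shift, positive overall ratio signal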
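Assay system: Stable TRPC4beta/mu-opioid receptor HEK293 cells | Reagent: DAMGO in two steps, submaximal then maximal | Compound dosing: Single concentration per test compound | Signal: Fluo4 Ca2+ flux fluorescence | Evaluation: Per-well B score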
Each line names hits and unclear results; the compound was inactive in the other large screens. An excerpt weighted towards active compounds, which were near 2.3% of everything screened.

CC(C)Cc1cc(CN2CCCC(CO)(Cc3cccc(Cl)c3)C2)[nH]n1 (stereo not drawn)	TRPC4 block -10
O=C(Nc1nnc(-c2cccs2)o1)c1cccc(C(F)(F)F)c1	TRPC4 agonist 127
Cc1ccc2oc(=O)c3cnn(CC(=O)NC4CCN(Cc5ccccc5)CC4)c3c2c1	TRPC4 agonist 107
O=C1CCCC(=O)N1c1ccc(N2CCN(c3ccc([N+](=O)[O-])cc3)CC2)c([N+](=O)[O-])c1	TRPC4 PAM 21
CC(NC(=O)COC(=O)CCc1ccccc1)c1ccccc1 (stereo not drawn)	none
Cc1ccccc1OCC(=O)NCCCNC(=O)c1ccccn1	none
CCOC(=O)c1ccccc1NC(=O)CSC(C)C(=O)Nc1cc(C)on1 (stereo not drawn)	none
CC(C)=CCN1CCN(Cc2cccc3nonc23)CC1CCO (stereo not drawn)	TRPC4 block -5
CCOP(=O)(OCC)c1nc(-c2cccc3ccccc23)oc1NCc1ccccc1	none
CN1CCN(c2ccc(Cl)cc2NC(=O)CC2OC(=O)c3ccccc32)CC1 (stereo not drawn)	TRPC4 PAM 23
CCN1CCN(C(CNS(=O)(=O)c2ccc(Cl)cc2)c2cccnc2)CC1 (stereo not drawn)	none
CCOC(=O)C1(Cc2cccc(F)c2)CCN(Cc2cnc(C)s2)CC1	TRPC4 agonist 66
COc1ccc(Sc2nc(-c3ccccc3)ncc2C(=O)O)cc1	TRPC4 block -7
Cc1nn(CC(=O)NCC(C)c2ccccc2)c(=O)c2cc(-c3ccccc3)nn12 (stereo not drawn)	none
CCCN(CCC)CCNC(=O)CCC(=O)Nc1ccc2nc(N3CCN(C)CC3)cc(C)c2c1	TRPC4 agonist 87
O=c1c2ccccc2oc2ccc(C#CC3(O)CCCCC3)cc12	none
CN(C)CCCN(C(=O)CCOc1ccccc1)c1nc2c(F)cccc2s1	TRPC6 inh -5.1
S=C(NCCc1ccccn1)Nc1ccccc1Cl	none
COC(=O)c1cc(C(=O)c2ccc(C(C)(C)C)cc2)c[nH]1	TRPC4 PAM 10
Cc1cc(CN2CCCC(CO)(Cc3cccc(Cl)c3)C2)n[nH]1 (stereo not drawn)	none
c1ccc(OCC2CCNCC2)nc1	TRPC4 agonist 84
O=C(Nc1ccc(Cl)c([N+](=O)[O-])c1)c1cnccn1	TRPC4 PAM 21
CCOC(=O)C1CCCN(Cc2c(C(=O)N3CCCCC3)nc3c(C)cccn23)C1 (stereo not drawn)	none
OCc1ccnc2oc3ccccc3c12	none
CC(C)(C)n1nnnc1C(c1ccc2ncccc2c1)N1CCC(O)CC1 (stereo not drawn)	none
CN(C)C(CNc1ncnc2sccc12)c1cccs1 (stereo not drawn)	TRPC4 agonist 70
CCOC(=O)CNC(=O)c1cc2c(=O)[nH]c3ccc(C)cc3c2s1	none
N=c1sccn1CC(=O)Nc1ccc(Cl)cc1[N+](=O)[O-]	none
Cc1cccc(N(CC(=O)NC2CCCC2)C(=O)CNC(=O)c2ccco2)c1C	none
CC1CCCCC1NS(=O)(=O)c1ccc(S(=O)(=O)N2CCCC2)cc1 (stereo not drawn)	TRPC4 PAM 49
O=C(CSc1nc2c(sc3ccccc32)c(=O)n1CCCN1CCCC1)NCc1ccccc1	none
N=c1c2c(n(Cc3ccc(Cl)cc3)c3c1CCC3)CCC2	TRPC4 block -7
O=C(Nc1ccccc1Cl)C1CCCN(c2ncnc3c2nc2n3CCCCC2)C1 (stereo not drawn)	none
COc1ccc2cc(-c3[nH]ncc3CN3CCCN(c4ccccc4)CC3)ccc2c1	none
O=C(Cc1ccccc1)Nc1ccccc1Sc1ccccc1	TRPC4 block -6
CCOc1ccc(N2C(=O)C3=C(C(c4ccc(Cl)cc4)=NCCN3)C2c2cccnc2)cc1 (stereo not drawn)	none
CC(=O)c1ccc(OCC(O)CN2CCN(Cc3ccccc3)CC2)cc1 (stereo not drawn)	none
CC1CCN(c2c(NCC3CCC(C(=O)NCc4ccccc4Cl)CC3)c(=O)c2=O)CC1 (stereo not drawn)	none
